Compound activity (PubChem BioAssay)
Only some compounds are listed: those with a hit (about 12% of all), similar ones and a draw of the others.
Arbovirus anti – blocks arbovirus infection. 200,000 compounds, 0.37% hits. AID 1251. arbovirus infection cell-based antiviral screen. inhibition, % at 10 µM; in the data active = inhibition above about 30%
CHOP inh – inhibitors of CHOP induction in ER stress response | CHO-K1 CHOP-promoter luciferase, tunicamycin-induced, 15-18 h | inhibition, % at 10 µM | 220,000 compounds, 3.8% hits;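 active = compounds that reduced the stress-induced luciferase reporter signal by more than about 70% of percent inhibition, limit read from the data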;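 note: 0% = tunicamycin plus vehicle and 100% = wells without tunicamycin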
Rad51 HR inh – blocks human Rad51 in homologous recombination; inhibition, % at 10 µM; AID 1385; hRad51 DNA strand exchange, fluorescence dequenching; Q06609; 200,000 compounds, 0.085% hits;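 active = inhibition above 40% at the single screening dose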;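 note: 0% = DMSO control wells and 100% = blanks with heterologous ssDNA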
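Material: human Rad51–ssDNA filaments; Probe or stimulus: labelled 47-mer dsDNA for strand exchange; Doses: single 10 µM dose; Incubation: 37 °C 15-min filament assembly, 30-min compound preincubation, 15-min exchange; Technique: FRET fluorescence dequenching, excitation 485 nm, emission 520 nm; Measure: Fluorescence-based percent inhibition, control- and blank-normalised; Benchmarks: plate control and blank wells.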
Lmaj promast – inhibitors of Leishmania major promastigote growth; 200,000 compounds, 9% hits; Leishmania major promastigotes, resazurin fluorescence viability; inhibition, % at 10 µM; AID 1063;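 note: promastigotes grown with compound for 44 hours at 28 °C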
Wee1 stabilizer – blocks degradation of human Wee1 kinase | P30291 | HeLa Luc-Wee1K328M stability, luciferase luminescence; 100% = proteasome inhibitor MG132 effect | reporter increase, % at 5 µM | 220,000 compounds, 1.2% hits | AID 1321;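 active = activation above the mean of all tested compounds plus 3 SD, set per screening run, cut at about 8.8% in these data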;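 note: cells exposed to compound for 20 h before luminescence read; 0% = DMSO alone and 100% = MG132 at 30 µM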
PKD1 inh – blocks activity of human protein kinase D1 | inhibition, % (no concentration beside the values) | Q15139 | 200,000 compounds, 0.056% hits | PKD1 kinase fluorescence polarization assay
Target sequence (Q15139 whole entry, looked up): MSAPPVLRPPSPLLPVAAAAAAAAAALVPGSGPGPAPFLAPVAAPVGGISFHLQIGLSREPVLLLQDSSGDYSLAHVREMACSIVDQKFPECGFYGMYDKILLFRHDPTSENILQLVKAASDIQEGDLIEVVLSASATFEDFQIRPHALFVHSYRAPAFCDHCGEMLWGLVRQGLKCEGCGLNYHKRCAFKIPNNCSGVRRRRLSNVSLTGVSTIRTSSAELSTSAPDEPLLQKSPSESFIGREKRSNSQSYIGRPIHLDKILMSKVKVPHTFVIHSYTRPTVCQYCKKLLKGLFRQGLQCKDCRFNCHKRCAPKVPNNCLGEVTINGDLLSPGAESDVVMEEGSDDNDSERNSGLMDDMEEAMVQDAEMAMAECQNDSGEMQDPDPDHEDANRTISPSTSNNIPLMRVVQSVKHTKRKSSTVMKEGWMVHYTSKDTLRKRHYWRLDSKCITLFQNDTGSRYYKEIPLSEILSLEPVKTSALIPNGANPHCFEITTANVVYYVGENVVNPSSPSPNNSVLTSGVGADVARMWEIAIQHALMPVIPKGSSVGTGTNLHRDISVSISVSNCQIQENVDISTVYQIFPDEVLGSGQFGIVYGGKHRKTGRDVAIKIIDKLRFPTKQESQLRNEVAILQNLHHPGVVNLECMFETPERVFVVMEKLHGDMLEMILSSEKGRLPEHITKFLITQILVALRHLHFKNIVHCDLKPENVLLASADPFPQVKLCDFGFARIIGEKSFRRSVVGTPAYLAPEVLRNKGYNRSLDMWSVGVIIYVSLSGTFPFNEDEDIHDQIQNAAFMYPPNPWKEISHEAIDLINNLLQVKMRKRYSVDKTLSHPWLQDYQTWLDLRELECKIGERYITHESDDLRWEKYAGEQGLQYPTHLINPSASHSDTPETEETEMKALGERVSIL
Starred values were filed as active, the others as inactive; · = no result shown. Cut-off read from the data, not from the text of the source, unless noted: active = inhibition above about 50%; inactive = the rest.

SMILES	Arbovirus anti	CHOP inh	Rad51 HR inh	Lmaj promast	Wee1 stabilizer	PKD1 inh
C/C(=N\NC(=O)c1cccc(S(=O)(=O)N2CCCCC2)c1)c1ccc(C)o1	-3	12	-1	82*	-3	0
O=C(COC(=O)CCc1nc2ccccc2c(=O)[nH]1)Nc1ccccc1Cl	·	-8	-5	·	2	·
COc1cccc(NC(=S)N(CCCN2CCCC2)Cc2cccn2Cc2ccc(Cl)cc2)c1	-31	-22	·	91*	1	-5
C=CCn1cnc2c(nnn2-c2ccc(C)c(C)c2)c1=O	-2	-15	3	2	-2	-4
CC1CN(CC(O)COCc2ccc3c(c2)OCO3)CC(C)O1 (configuration not stated)	-1	-2	9	69*	-1	1
CC1CCc2c(sc(NC(=O)Cn3cnc([N+](=O)[O-])n3)c2C(N)=O)C1 (configuration not stated)	21	39	-1	40	1	-3
N#CC1=C(SCC(=O)c2ccc(Br)cc2)NC2=C(C(=O)CCC2)C1c1ccco1 (configuration not stated)	-17	-8	·	40	11*	-1
Cc1cccc(C(=O)NNC(=O)c2ccccc2)c1	4	-20	-5	28	0	-8
Cc1cc(C)nc(NC(=NCCc2c[nH]c3ccccc23)NC(=O)Nc2cccc([N+](=O)[O-])c2)n1	-11	-51	6	4	-3	-13
OC(COc1ccc(CNCCc2ccccc2F)cc1)CN1CCCCC1 (configuration not stated)	-21	0	-14	78*	0	0
COc1ccc(N2CCN(C(=O)c3cc(N4C(=O)C5C6CCC(C6)C5C4=O)ccc3Cl)CC2)cc1 (configuration not stated)	11	43	11	86*	0	-1
COC(=O)c1scc(C)c1-n1ccc(C(=O)C(=O)N(C)C)c1	10	9	16	-6	-2	-5
C[C@H]1COC2=C1C(=O)C(=O)c1c2ccc2c1CCCC2(C)C	-13	-8	-7	8	2	-3
Cc1ncc([N+](=O)[O-])n1CC(=O)N/N=C/c1ccccc1F	1	4	5	-7	1	8
O=C1CCCC/C1=C\Nc1ccc(C(=O)O)c(O)c1	·	-8	-9	·	0	·
O=C(Nc1cccc(C(=O)O)c1)/C(=C\c1ccc2c(c1)OCO2)NC(=O)c1ccc(Br)cc1	9	11	-51	-4	-2	-11
O=C(Nc1ccccc1N1CCN(C(=O)c2ccccc2)CC1)c1cccc(Cl)c1	·	5	1	·	9.2*	·
Cc1ccc(C(=O)N2CCN(S(C)(=O)=O)C2)cc1	-4	-14	-3	-2	-1	6
CC1=C(C#N)C(c2cccnc2)C2=C(CC(c3ccc(Cl)cc3)CC2=O)N1 (configuration not stated)	-12	12	-6	100*	2	-2
Cc1ccc(NC(=O)c2ccco2)c(NC(=O)c2cccs2)c1	-1	15	-5	72*	-2	-4
CC(C)c1ccc(CNC(=O)CCc2ccccc2)cc1	-1	14	·	-4	-2	8
COc1ccc(C(=O)N/N=C/c2ccc3cccc(OCc4ccccc4)c3n2)cc1	14	-40	0	65*	1	-3
CN1CCN(S(=O)(=O)c2ccc(Sc3nc4ccccc4[nH]3)c3nsnc23)CC1	0	44	4	100*	-2	-6
O=c1c2cc(Cl)ccc2[nH]c(=S)n1Cc1cccs1	2	97*	5	19	-2	-10
O=C(COc1ccccc1C(=O)Nc1ccccc1)NCCc1ccccc1	2	26	-9	-3	-3	-6
SMILES	Arbovirus anti	CHOP inh	Rad51 HR inh	Lmaj promast	Wee1 stabilizer	PKD1 inh
COc1ccc(Nc2ncnc3c2cnn3Cc2ccc(C)cc2)cc1	7	55	4	90*	-1	-4
CCc1cccc(NC(=O)NC(=O)Cn2nnc(C(=O)OC)c2C(=O)OC)c1	-10	11	4	-7	6	-5
O=C(CC1NCCNC1=O)Nc1ccc([N+](=O)[O-])cc1 (configuration not stated)	3	-4	-7	-2	4	4
CCCOC(=O)c1ccc(Oc2cn[nH]c2-c2ccc(O)cc2O)cc1	·	42	-6	·	-4	·
Cc1ccc(S(=O)(=O)NCC2CCC(C(=O)NCc3cccnc3)CC2)cc1 (configuration not stated)	-13	-7	-6	-1	1	-5
Cc1cc(NC(=O)Cn2nc(-c3ccccc3F)ccc2=O)ccc1-n1cnnn1	19	72*	1	6	-2	-4
Cc1ccc(/C(O)=C2\C(=O)C(=O)N(CC(C)O)C2c2ccccn2)cc1 (configuration not stated)	3	-16	-31	3	-1	-5
Cc1cc(NC(=O)CCCSc2nc(-c3ccco3)cc(C(F)(F)F)n2)no1	-1	88*	2	-6	0	-9
O=S(=O)(N/N=C1/CC(c2ccccc2)Oc2ccccc21)c1ccc(Br)cc1 (configuration not stated)	-14	94*	12	35	1	4
CNC(=S)N1N=C(c2ccc(C)cc2)CC1c1ccc(Cl)cc1 (configuration not stated)	4	-1	-16	100*	3	-1
CCCC[n+]1ccn(-c2nc3ccccc3nc2[N-]S(=O)(=O)c2ccccc2)c1	7	19	-3	54*	-1	0
CC1(C)CC(=O)C2=C(C1)N(c1ccc(F)cc1)C(=O)CC2c1cccnc1 (configuration not stated)	5	-31	-7	-7	1	-15
Nc1nc(NCCCN2CCOCC2)nc(Nc2ccc(F)cc2)c1[N+](=O)[O-]	22	0	-6	52*	3	-4
O=C(c1ccc(S(=O)(=O)Cc2cc(F)ccc2F)c([N+](=O)[O-])c1)N1CCCCC1	-10	27	-2	78*	1	1
Cc1cc(C)nc(Nc2n[nH]c(COc3ccc(Cl)cc3)n2)n1	12	93*	5	3	-3	-8
Cc1oc2cc([N+](=O)[O-])c(O)c([N+](=O)[O-])c2c1C(=O)c1ccc(Cl)cc1	·	25	-7	·	0	·
O=[N+]([O-])c1ccc(NCCNS(=O)(=O)c2ccccc2)cc1	0	15	6	-1	-3	4
CNC(=O)[C@H]1O[C@@H](n2cnc3c(NCc4cccc(I)c4)ncnc32)C(O)[C@H]1O (some centres not stated)	·	18	·	·	·	·
CCOc1ccccc1Nc1nc2ccccc2n1C(C)C	-5	5	14	83*	-2	-5
O=c1[nH]c(=O)n(Cc2ccccc2)c2c1C(C(F)(F)F)(C(F)(F)F)N=C(c1ccco1)N2	-7	16	-1	11	-4	2
CCOc1cc(N2CCOCC2)c(OCC)cc1NC(=O)CN1C(=O)C2C3C=CC(C3)C2C1=O (configuration not stated)	4	-8	0	-6	7	2
C/C(=N\N=C1\NC(=O)CC(C(=O)O)S1)c1ccc(F)cc1 (configuration not stated)	0	11	1	52*	1	-11
CCOC(=O)c1cnc2ccc(OCC)cc2c1N(C)Cc1ccccc1	-3	54	0	98*	5	-4
Cc1cc(N/N=C2/CCCc3ccccc32)nc2ccccc12	-26	22	13	90*	-3	-6
S=c1[nH]nc(-c2cccnc2)n1C1CCCCC1	4	14	11	53*	1	-7
